Source: ChEMBL document CHEMBL1123998, “Radioiodinated benzodiazepines: agents for mapping glial tumors” (J Med Chem, 1988)

Columns and labels:
[1] = molecular target: GABA-A receptor; anion channel; experiment: Binding affinity for GABA-A benzodiazepine receptor of rat brain
Procedure, shortened: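 Frozen rat brain (central receptor) and kidney (peripheral site) sections, 20 μm, were prewashed 3 × 5 min in 50 mM Tris pH 7.4 at 0 °C. They were incubated 90 min with 5 nM [³H]flunitrazepam plus graded competitor, with 1 μM PK 11195 defining nonspecific binding. Film autoradiography (10 days, ¹⁴C standards) was read by densitometry. Ki = IC50/(1+[L]/Kd), Kd 40 nM; N = 3.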

Translocator protein = Translocator protein (Rattus norvegicus, UniProt P16257); experiment: Binding affinity for peripheral benzodiazepine receptor of rat kidney
Rattus norvegicus [2] = species on record: Rattus norvegicus; experiment: Radioligand binding in heart tissue after 24 hr r; assay type: functional
Procedure, shortened: (§1)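 Male Sprague-Dawley rats (160–265 g) under light ether received 16–19 μCi ¹²⁵I-ligand in 0.20–0.25 mL 15:85 EtOH/PBS pH 6.0 via the femoral vein. They were decapitated at 5 min, 30 min, 2, 6 or 24 h, and tissues were weighed and gamma-counted. Results are % injected dose/g wet tissue, normalized to a 200-g rat; N = 5 per time point.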

Rattus norvegicus [3] = species on record: Rattus norvegicus; experiment: Radioligand binding in kidney tissue after 24 hr r; assay type: functional; procedure, shortened: as §1
Rattus norvegicus [4] = species on record: Rattus norvegicus; experiment: Radioligand binding in adrenal tissue after 2 hr; assay type: functional; procedure, shortened: as §1
Rattus norvegicus [5] = species on record: Rattus norvegicus; experiment: Radioligand binding in blood after 2 hr; assay type: functional; procedure, shortened: as §1
Rattus norvegicus [6] = species on record: Rattus norvegicus; experiment: Radioligand binding in brain tissue after 2 hr; assay type: functional; procedure, shortened: as §1
Rattus norvegicus [7] = species on record: Rattus norvegicus; experiment: Radioligand binding in heart tissue after 2 hr; assay type: functional; procedure, shortened: as §1
Rattus norvegicus [8] = species on record: Rattus norvegicus; experiment: Radioligand binding in kidney tissue after 2 hr; assay type: functional; procedure, shortened: as §1
Rattus norvegicus [9] = species on record: Rattus norvegicus; experiment: Radioligand binding in thyroid tissue after 2 hr; assay type: functional, Thyroid gland; procedure, shortened: as §1
Rattus norvegicus [10] = species on record: Rattus norvegicus; experiment: Radioligand binding in adrenal tissue after 24 hr r; assay type: functional; procedure, shortened: as §1
Rattus norvegicus [11] = species on record: Rattus norvegicus; experiment: Radioligand binding in blood after 24 hr r; assay type: functional; procedure, shortened: as §1
Rattus norvegicus [12] = species on record: Rattus norvegicus; experiment: (§2) Radioligand binding in brain tissue after 24 hr r; assay type: functional; procedure, shortened: as §1
Rattus norvegicus [13] = species on record: Rattus norvegicus; experiment: as §2; assay type: functional; procedure, shortened: as §1; remark: listed apart in the source
Rattus norvegicus [14] = species on record: Rattus norvegicus; experiment: Radioligand binding in heart tissue after 6 hr; assay type: functional; procedure, shortened: as §1
Rattus norvegicus [15] = species on record: Rattus norvegicus; experiment: Radioligand binding in kidney tissue after 6 hr; assay type: functional; procedure, shortened: as §1
Rattus norvegicus [16] = species on record: Rattus norvegicus; experiment: Radioligand binding in thyroid tissue after 6 hr; assay type: functional, Thyroid gland; procedure, shortened: as §1
Rattus norvegicus [17] = species on record: Rattus norvegicus; experiment: Radioligand binding in thyroid tissue after 24 hr r; assay type: functional, Thyroid gland; procedure, shortened: as §1
Rattus norvegicus [18] = species on record: Rattus norvegicus; experiment: Radioligand binding in adrenal gland after 30 min; assay type: functional; procedure, shortened: as §1
Rattus norvegicus [19] = species on record: Rattus norvegicus; experiment: Radioligand binding in blood after 30 min; assay type: functional; procedure, shortened: as §1
Rattus norvegicus [20] = species on record: Rattus norvegicus; experiment: Radioligand binding in brain tissue after 30 min; assay type: functional; procedure, shortened: as §1
Rattus norvegicus [21] = species on record: Rattus norvegicus; experiment: Radioligand binding in heart tissue after 30 min; assay type: functional; procedure, shortened: as §1
Rattus norvegicus [22] = species on record: Rattus norvegicus; experiment: Radioligand binding in kidney tissue after 30 min; assay type: functional; procedure, shortened: as §1
Rattus norvegicus [23] = species on record: Rattus norvegicus; experiment: Radioligand binding in thyroid tissue after 30 min; assay type: functional, Thyroid gland; procedure, shortened: as §1
Rattus norvegicus [24] = species on record: Rattus norvegicus; experiment: Radioligand binding in adrenal gland after 5 min; assay type: functional; procedure, shortened: as §1
Rattus norvegicus [25] = species on record: Rattus norvegicus; experiment: Radioligand binding in blood after 5 min; assay type: functional; procedure, shortened: as §1
Rattus norvegicus [26] = species on record: Rattus norvegicus; experiment: Radioligand binding in brain tissue after 5 min; assay type: functional; procedure, shortened: as §1
Rattus norvegicus [27] = species on record: Rattus norvegicus; experiment: Radioligand binding in heart tissue after 5 min; assay type: functional; procedure, shortened: as §1
Rattus norvegicus [28] = species on record: Rattus norvegicus; experiment: Radioligand binding in kidney tissue after 5 min; assay type: functional; procedure, shortened: as §1
Rattus norvegicus [29] = species on record: Rattus norvegicus; experiment: Radioligand binding in thyroid tissue after 5 min; assay type: functional, Thyroid gland; procedure, shortened: as §1
Rattus norvegicus [30] = species on record: Rattus norvegicus; experiment: Radioligand binding in adrenal tissue after 6 hr; assay type: functional; procedure, shortened: as §1
Rattus norvegicus [31] = species on record: Rattus norvegicus; experiment: Radioligand binding in blood after 6 hr; assay type: functional; procedure, shortened: as §1
[32] = molecular target: Translocator protein (Rattus norvegicus) (UniProt P16257); experiment: Reduced radioligand binding following 30 min intravenous 10 mg/kg PK11195 in adrenal tissue; assay type: functional, organism-based; set-up: dose 10 mg/kg; details: at 10 mg/kg
Rattus norvegicus [33] = species on record: Rattus norvegicus; experiment: Radioligand binding in thyroid tissue after 2 hr in rats given oral KI solution; assay type: functional, Thyroid gland
[34] = molecular target: Translocator protein (Rattus norvegicus) (UniProt P16257); experiment: Reduced radioligand binding following 30 min intravenous 10 mg/kg PK11195 in adrenal gland; assay type: functional, organism-based; set-up: dose 10 mg/kg
[35] = molecular target: Translocator protein (Rattus norvegicus) (UniProt P16257); experiment: Reduced radioligand binding following 30 min intravenous 10 mg/kg PK11195 in brain tissue; assay type: functional, organism-based; set-up: dose 10 mg/kg
[36] = molecular target: Translocator protein (Rattus norvegicus) (UniProt P16257); experiment: Reduced radioligand binding following 30 min intravenous 10 mg/kg PK11195 in heart tissue; assay type: functional, organism-based; set-up: dose 10 mg/kg
[37] = molecular target: Translocator protein (Rattus norvegicus) (UniProt P16257); experiment: Reduced radioligand binding following 30 min intravenous 10 mg/kg PK11195 in kidney tissue; assay type: functional, organism-based; set-up: dose 10 mg/kg
[38] = molecular target: Translocator protein (Rattus norvegicus) (UniProt P16257); experiment: Reduced radioligand binding following 30 min intravenous 10 mg/kg PK11195 in lung tissue; assay type: functional, organism-based; set-up: dose 10 mg/kg
[39] = molecular target: Translocator protein (Rattus norvegicus) (UniProt P16257); experiment: Reduced radioligand binding following 30 min intravenous 10 mg/kg PK11195 in submaxillary gland; assay type: functional, organism-based; set-up: dose 10 mg/kg
[40] = molecular target: Translocator protein (Rattus norvegicus) (UniProt P16257); experiment: Reduced radioligand binding following 30 min intravenous 10 mg/kg PK11195 in blood; assay type: functional, organism-based; set-up: dose 10 mg/kg

Sequence of Translocator protein (Rattus norvegicus) (P16257 whole entry, looked up): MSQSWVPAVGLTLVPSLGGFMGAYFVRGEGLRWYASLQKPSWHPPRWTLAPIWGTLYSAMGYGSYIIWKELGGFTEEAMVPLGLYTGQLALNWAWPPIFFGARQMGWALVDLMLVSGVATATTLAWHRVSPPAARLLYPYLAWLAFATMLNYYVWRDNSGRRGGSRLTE
Sequence of Translocator protein (P16257 whole entry, looked up): as above

Work on `CN1C(=O)CN=C(c2ccc(Cl)cc2)c2cc(I)ccc21` yielded a Ki [1] greater than 1000 nM, a Ki (Translocator protein) of 13.3 nM and an Activity (Rattus norvegicus [2]) of 0.25. It also gave an Activity (Rattus norvegicus [3]) of 0.25, an Activity (Rattus norvegicus [4]) of 1.84 and an Activity (Rattus norvegicus [5]) of 0.12. It also gave an Activity (Rattus norvegicus [6]) of 0.41, an Activity (Rattus norvegicus [7]) of 0.63 and an Activity (Rattus norvegicus [8]) of 0.58. For the same molecule, the Activity (Rattus norvegicus [9]) was 5.57, the Activity (Rattus norvegicus [10]) was 0.42 and the Activity (Rattus norvegicus [11]) was 0.05. For the same molecule, the Activity (Rattus norvegicus [12]) was 0.21, the Activity (Rattus norvegicus [13]) was 0.46 and the Activity (Rattus norvegicus [14]) was 0.57. The Activity (Rattus norvegicus [15]) was 0.59, the Activity (Rattus norvegicus [16]) was 17.28 and the Activity (Rattus norvegicus [17]) was 17.2. It also gave an Activity (Rattus norvegicus [18]) of 3.63, an Activity (Rattus norvegicus [19]) of 0.15 and an Activity (Rattus norvegicus [20]) of 0.46. For the same molecule, the Activity (Rattus norvegicus [21]) was 0.77, the Activity (Rattus norvegicus [22]) was 0.74 and the Activity (Rattus norvegicus [23]) was 4.42. For the same molecule, the Activity (Rattus norvegicus [24]) was 4.85, the Activity (Rattus norvegicus [25]) was 0.2 and the Activity (Rattus norvegicus [26]) was 0.75. It also gave an Activity (Rattus norvegicus [27]) of 1.15, an Activity (Rattus norvegicus [28]) of 1.1 and an Activity (Rattus norvegicus [29]) of 1.5. For the same molecule, the Activity (Rattus norvegicus [30]) was 1.3 and the Activity (Rattus norvegicus [31]) was 0.12.
Molecule `CN1C(=O)CN=C(c2ccc(Cl)cc2)c2cc(Cl)ccc21` [RO-54864] has a Ki [1] greater than 1000 nM.
`CN1C(=O)CN=C(c2ccc(I)cc2)c2cc(Cl)ccc21` showed a Ki [1] greater than 1000 nM, a Ki (Translocator protein) of 13.6 nM and a Change [32] of -75%. The Activity (Rattus norvegicus [2]) was 0.02, the Activity (Rattus norvegicus [3]) was 0.03 and the Activity (Rattus norvegicus [4]) was 2.38. The Activity (Rattus norvegicus [5]) was 0.1, the Activity (Rattus norvegicus [6]) was 0.35 and the Activity (Rattus norvegicus [7]) was 0.5. The Activity (Rattus norvegicus [8]) was 0.51, the Activity (Rattus norvegicus [9]) was 4.26 and the Activity (Rattus norvegicus [33]) was 0.49. For the same molecule, the Activity (Rattus norvegicus [10]) was 0.05, the Activity (Rattus norvegicus [11]) was 0.01 and the Activity (Rattus norvegicus [12]) was 0.01. It also gave an Activity (Rattus norvegicus [13]) of 0.14, an Activity (Rattus norvegicus [14]) of 0.19 and an Activity (Rattus norvegicus [15]) of 0.21. The Activity (Rattus norvegicus [16]) was 11.85, the Activity (Rattus norvegicus [17]) was 10.85 and the Activity (Rattus norvegicus [18]) was 7.85. It also gave an Activity (Rattus norvegicus [19]) of 0.11, an Activity (Rattus norvegicus [20]) of 0.6 and an Activity (Rattus norvegicus [21]) of 1.13. The Activity (Rattus norvegicus [22]) was 1.05, the Activity (Rattus norvegicus [23]) was 2.25 and the Activity (Rattus norvegicus [24]) was 7.1. It also gave an Activity (Rattus norvegicus [25]) of 0.22, an Activity (Rattus norvegicus [26]) of 1 and an Activity (Rattus norvegicus [27]) of 2.18. The Activity (Rattus norvegicus [28]) was 1.78, the Activity (Rattus norvegicus [29]) was 3.27 and the Activity (Rattus norvegicus [30]) was 0.6. The Activity (Rattus norvegicus [31]) was 0.05, the Distribution [34] was 1.74 and the Distribution [35] was 0.69. For the same molecule, the Distribution [36] was 0.76, the Change ([36]; at 10 mg/kg) was -34% and the Distribution [37] was 0.74. It also gave a Change ([37]; at 10 mg/kg) of -35%, a Distribution [38] of 0.58 and a Change ([38]; at 10 mg/kg) of -46%. For the same molecule, the Distribution [39] was 0.74, the Change ([39]; at 10 mg/kg) was -49% and the Distribution [40] was 0.16.
